The test system of data set [1] is Leishmania donovani. Briefly: Antileishmanial activity against Leishmania donovani MHOM/IN/80/Dd8 promastigotes transfected with luciferase reporter gene assessed as inhibition of promastigotes growth incubated for 72 hrs by Steady-Glo reagent based luminescence analysis. In kind it is functional, organism-based. The settings on record: for pIC50: MHOM/IN/80/Dd8, 72 h. Summed up: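 Luciferase-transgenic L. donovani promastigotes kept under G418 (20 μg mL⁻¹) in Medium 199 with 10% FCS at 25 ± 1 °C. Late-log cells seeded at 5×10⁵ per well with serial dilutions in DMSO for 72 h, DMSO controls run alongside. Luminescence read with Steady-Glo. % inhibition = (N−n)/N×100 vs untreated. IC50 by probit analysis, mean ± SD of three assays.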

Data set [2] concerns Leishmania donovani. The data set is described as follows: Antileishmanial activity against Leishmania donovani MHOM/IN/80/Dd8 amastigotes infected in mouse J774.A1 cells assessed as inhibition of amastigotes growth incubated for 48 hrs by Steady-Glo reagent based luminescence analysis. The class given is functional, organism-based. Conditions: for pIC50: MHOM/IN/80/Dd8, J774.A1, 48 h. The essentials:
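J774A cells (2×10⁵ per well, RPMI-1640 with 15% FCS) incubated 24 h at 37 °C in CO2, then infected with stationary-phase luciferase promastigotes (2×10⁶ per well) to give amastigotes. Compound added in fresh medium for 48 h at 37 °C. Medium replaced by PBS, Steady-Glo luminescence read, % inhibition vs untreated. IC50 by probit analysis, mean ± SD of three assays.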

For data set [3], the system named is Brugia malayi. Briefly: Antifilarial activity against Brugia malayi assessed as reduction in worm viability by measuring inhibition of MTT reduction at 50 to 100 uM incubated for 24 hrs by MTT assay relative to control. The class given is functional. The settings on record: dose 50-100 µM.
Data set [4] deals with Plasmodium falciparum. Briefly: Antimalarial activity against Plasmodium falciparum 3D7. The class given is functional, organism-based.
Data set [5] is described as follows: Cytotoxicity against mouse J774.A1 cells assessed as reduction in cell growth incubated for 48 hrs by MTT assay. The class given is toxicity, cell-based. The essentials: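 J774A cells seeded at 0.2 million per well, incubated overnight at 37 °C with 5% CO2, then exposed to compound dilutions in DMSO (DMSO controls) for 48 h. Viability by MTT formazan, OD at 600 nm against blank. CC50 is the concentration giving 50% viability loss vs medium-only cells, from probit analysis. Mean ± SD of three assays.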

Data set [6] in a line: Selectivity index, ratio of CC50 for cytotoxicity against mouse J774.A1 cells to IC50 for antileishmanial activity against Leishmania donovani MHOM/IN/80/Dd8 amastigotes infected in mouse J774.A1 cells. Conditions: read-out: Ratio CC50/IC50. In kind it is toxicity, cell-based. Summed up: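 SI = CC50 in J774A cells (MTT, 48 h) divided by IC50 against intracellular amastigotes (luciferase, 48 h). Both values are means of three independent assays.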

Data set [7] can be described thus: Stability of compound in simulated intestinal fluid assessed as parent compound remaining at pH 6.8 measured for 120 mins by LC-MS/MS analysis. The class given is ADME. Conditions: read-out: Stability. Summed up: (§1)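 Simulated fluids prepared to USP (SGF pH 1.2, SIF pH 6.8, SPF pH 7.4) and hamster plasma pre-incubated at 37 ± 2 °C for 15 min in a shaking water bath, then spiked with compound. Aliquots taken at intervals up to 120 min, quenched with acetonitrile, vortexed and centrifuged. Remaining analyte quantified by LC-MS/MS.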

Data set [8] can be described thus: Stability of compound in simulated gastric fluid assessed as parent compound remaining at pH 1.2 measured for 120 mins by LC-MS/MS analysis. The class given is ADME. The settings on record: read-out: Stability. Summed up:
as §1

The nature of data set [9]: Stability of compound in simulated physiological fluid assessed as compound remaining at pH 7.4 measured for 120 mins by LC-MS analysis. In kind it is physicochemical. The settings on record: read-out: Stability. Summed up:
as §1

Data set [10] can be described thus: Stability of compound in golden hamster plasma assessed as compound remaining measured for 120 mins by LC-MS analysis. The class given is ADME, cell-free, Mesocricetus auratus. Conditions: read-out: Stability. The essentials:
as §1

Data set [11] is described as follows: Cmax in golden hamster at 50 mg/kg, po measured after 5 mins to 24 hrs by LC-MS/MS analysis. In kind it is ADME, organism-based, Mesocricetus auratus. The arrangement: dose 50 mg/kg, time upper 1440 min, time lower 5 min, route po. The settings on record: in vivo. Summed up:
(§2)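 Golden hamsters fasted before dosing, oral 50 mg kg⁻¹. Retro-orbital blood drawn under anesthesia from 5 min to 24 h, spun at 6000g for 20 min, plasma stored at -80 °C. Protein precipitation with acetonitrile containing carbamazepine IS (3 ng mL⁻¹). LC-MS/MS on C18 column, isocratic 90% acetonitrile, positive mode, transition m/z 375.2/198.3. Parameters from non-compartmental analysis.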

Data set [12] in a line: Tmax in golden hamster at 50 mg/kg, po measured after 5 mins to 24 hrs by LC-MS/MS analysis. The settings on record: in vivo, time 5-1440 min. In kind it is ADME, organism-based, Mesocricetus auratus. Summed up:
as §2

Data set [13] is described as follows: AUC in golden hamster at 50 mg/kg, po measured after 5 mins to 24 hrs by LC-MS/MS analysis. The class given is ADME, organism-based, Mesocricetus auratus. More on the design: time lower 5 min, dose 50 mg/kg, time upper 1440 min, route po. Conditions: in vivo. Summed up: as §2
The nature of data set [14]: Half life in golden hamster at 50 mg/kg, po measured after 5 mins to 24 hrs by LC-MS/MS analysis. The settings on record: in vivo, time 5-1440 min. In kind it is ADME, organism-based, Mesocricetus auratus. The essentials: as §2
Data set [15] can be described thus: Clearance in golden hamster at 50 mg/kg, po measured after 5 mins to 24 hrs by LC-MS/MS analysis. The settings on record: in vivo, time 5-1440 min. In kind it is ADME, organism-based, Mesocricetus auratus. Summed up:
as §2

Data set [16] can be described thus: Volume of distribution in golden hamster at 50 mg/kg, po measured after 5 mins to 24 hrs by LC-MS/MS analysis. The class given is ADME, organism-based, Mesocricetus auratus. The settings on record: in vivo, time 5-1440 min. The essentials: as §2
Data set [17] is described as follows: MRT in golden hamster at 50 mg/kg, po measured after 5 mins to 24 hrs by LC-MS/MS analysis. In kind it is ADME, organism-based, Mesocricetus auratus. The settings on record: in vivo, time 5-1440 min. Summed up: as §2

SMILES strings stand for the structures. pIC50: −log10 of the molar value. Activity calls are given as the source filed them. The calls are words filed in the database; no cut-off is given here.

For `Cc1ccc(-n2cc(CNC3=C(Cl)C(=O)OC3O)nn2)cc1F` (stereo not given), the pIC50 in [1] is at most 4.30; in data set [2], at most 4.70. Also, the “inhibition (INH)” value in [3] was 66%.
For the molecule `O=C1OC(O)C(NCc2cn(-c3ccccc3)nn2)=C1Cl` (stereo not given), the pIC50 in data set [1] is at most 4.30. Further, the inhibition entry in [2] was “inactive”.
Consider `O=C1OC(O)C(NCc2cn(-c3ccc(F)cc3)nn2)=C1Cl` (stereo not given), for which the pIC50 in data set [1] was at most 4.30; in data set [4], 5.35. Besides, the inhibition entry in data set [2] is “inactive”.
On to `O=C1OC(O)C(NCc2cn(-c3ccc4c(c3)OCO4)nn2)=C1Cl` (stereo not given), for which the pIC50 is at most 4.30 in [1], at most 4.30 in [2] and 5.36 in data set [4]. The “inhibition (INH)” value in [3] came to 52%.
As to `CCCCCCCCCCCCCCCCOP(=O)([O-])OCC[N+](C)(C)C` [MILTEFOSINE], in data set [2], the pIC50 is 5.03. Moreover, in [5], the CC50 at 48 h stood at 52.1 µM. The selectivity ratio in data set [6] is 5.53.
Regarding `O=C1OC(O)C(NCc2cn(-c3ccccc3[N+](=O)[O-])nn2)=C1Cl` (stereo not given), the pIC50 in data set [1] was at most 4.30; in data set [2], at most 4.60.
In the case of `O=C1OC(O)C(NCc2cn(-c3ccc(F)c(F)c3)nn2)=C1Cl` (stereo not given), the values for the pIC50 in data set [1], in [2] and in data set [4] were at most 4.30, 5.08 and 5.44, respectively. Moreover, the CC50 at 48 h in data set [5] was 172 µM. The selectivity ratio in data set [6] is 20.5. Moreover, the remaining at 2 h in [7], in data set [8], in data set [9] and in data set [10] was at least 70% each time. The molecule further gave a Cmax in [11] of 1110 ng/mL. Moreover, the Tmax in data set [12] came to 2 h. Also, the AUC in data set [13] worked out at 4500 ng·h/mL. In data set [14], this molecule had a half-life of 2.15 h. This molecule had a CL/F in data set [15] of 207 mL/min/kg. Moreover, in [16], the Vd was determined as 38.15 L/kg. The molecule further returned an MRT in data set [17] of 3.64 h.
On to `CCCCc1ccc(-n2cc(CNC3=C(Cl)C(=O)OC3O)nn2)cc1` (stereo not given), for which, in data set [1], the pIC50 is at most 4.30. Further, the inhibition result in data set [2] was “inactive”.
Consider `O=C1OC(O)C(NCc2cn(-c3ccc(Cl)cc3)nn2)=C1Cl` (stereo not given), for which the pIC50 in [1] and in data set [2] was at most 4.30 throughout.
In the case of `Cc1cc(C)c(-n2cc(CNC3=C(Cl)C(=O)OC3O)nn2)c(C)c1` (stereo not given), the values for the pIC50 in data set [1] and in data set [2] were at most 4.30 and at most 4.70, respectively.
As for `Cc1ccc(C)c(-n2cc(CNC3=C(Cl)C(=O)OC3O)nn2)c1` (stereo not given), the pIC50 in data set [1] is at most 4.30; in [2], at most 4.30; in data set [4] it was 5.34.
In the case of `CC(C)(C)c1ccc(-n2cc(CNC3=C(Cl)C(=O)OC3O)nn2)cc1` (stereo not given), the pIC50 in [1] was at most 4.30; in data set [2], at most 4.60; in [4] it was 5.36.
Regarding `O=C1OC(O)C(NCc2cn(-c3ccc(F)c(C(F)(F)F)c3)nn2)=C1Cl` (stereo not given), the pIC50 was 4.51 in data set [1] and 5.04 in data set [2]. In data set [5], the CC50 at 48 h amounted to 136 µM. Also, in [6], the selectivity ratio is 15.
As to `Cc1ccc(-n2cc(CNC3=C(Cl)C(=O)OC3O)nn2)cc1C` (stereo not given), the pIC50 in data set [1] is 4.49; in data set [2], 5.00. Further, the CC50 at 48 h in [5] was found to be 93.5 µM. In addition, in data set [6], the selectivity ratio is 9.27. In addition, the “inhibition (INH)” value in [3] was 52%.
`COc1cc(-n2cc(CNC3=C(Cl)C(=O)OC3O)nn2)cc(OC)c1OC` (stereo not given): the pIC50 is at most 4.00 in data set [1] and 4.95 in [2]. Moreover, the CC50 at 48 h in data set [5] amounted to 84.8 µM. Further, the selectivity ratio in data set [6] was 7.5.
For `CCc1ccc(-n2cc(CNC3=C(Cl)C(=O)OC3O)nn2)cc1` (stereo not given), the pIC50 in [1] is at most 4.30. For the same molecule, the inhibition entry in data set [2] is “inactive”.
Turning to `C#CCNC1=C(Cl)C(=O)OC1O` (stereo not given), the figures for the pIC50 in data set [1] and in [2] were at most 4.30 and 4.95, respectively. Further, the CC50 at 48 h in [5] was 97.2 µM. In addition, the selectivity ratio in data set [6] came out at 8.56. In addition, the “inhibition (INH)” value in data set [3] is 65%.
Turning to `O=C1OC(O)C(NCc2cn(-c3ccccc3Oc3ccccc3)nn2)=C1Cl` (stereo not given), the pIC50 was at most 4.30 in data set [1], at most 4.70 in [2] and 5.33 in data set [4].
Regarding `CC(C)c1ccc(-n2cc(CNC3=C(Cl)C(=O)OC3O)nn2)cc1` (stereo not given), the inhibition result in data set [1] was “inactive”. In addition, the pIC50 in data set [2] is at most 4.30.
With `O=C1OC(O)C(NCc2cn(-c3cccc(C(F)(F)F)c3)nn2)=C1Cl` (stereo not given), the pIC50 in data set [1] is 4.49; in data set [2], 5.07. Further, in [5], the CC50 at 48 h worked out at 102 µM. For the same molecule, the selectivity ratio in [6] was found to be 12.1.
For the molecule `O=C1OC(O)C(NCc2cn(-c3ccc(F)c(Cl)c3)nn2)=C1Cl` (stereo not given), the pIC50 in [1] is 4.45; in data set [2], 4.98. In data set [5], the CC50 at 48 h is 78 µM. For the same molecule, in data set [6], the selectivity ratio came to 7.38.
Consider `COc1ccc(-n2cc(CNC3=C(Cl)C(=O)OC3O)nn2)cc1` (stereo not given), for which the results for the pIC50 in [1], in [2] and in [4] were at most 4.30, at most 4.60 and 5.31, respectively.
Consider `O=C1OC(O)C(NCc2cn(-c3ccc(Cl)c(Cl)c3)nn2)=C1Cl` (stereo not given), for which the pIC50 in data set [1] was 4.47; in data set [2] it was 5.06. The CC50 at 48 h in data set [5] is 84.2 µM. In addition, in data set [6], the selectivity ratio was found to be 9.75. Besides, in data set [3], the “inhibition (INH)” value came to 52%.
For `Cc1ccc(-n2cc(CNC3=C(Cl)C(=O)OC3O)nn2)cc1` (stereo not given), the pIC50 in data set [1] was at most 4.30. The inhibition entry in data set [2] was “inactive”.
Turning to `COc1ccc(-n2cc(CNC3=C(Cl)C(=O)OC3O)nn2)cc1OC` (stereo not given), the inhibition entry in data set [1] and in [2] was “inactive” in each case.

Values taken from ChEMBL document CHEMBL5329145, “Antileishmanial evaluation of triazole-butenolide conjugates: design, synthesis, in vitro screening, SAR and in silico ADME predictions” (RSC Med Chem, 2023).
